From ChEMBL document CHEMBL1123969, “Cardiovascular effects of new water-soluble derivatives of forskolin” (J Med Chem, 1988)
Converted amounts (≈) assume the structure as drawn.

Legend:
[1] = species: Cavia porcellus; assay: Positive inotropic activity in spontaneously beating guinea pig atria; type: functional, organism-based
Procedure, shortened: (§1)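 Guinea pig atria, spontaneously beating, in Ringer solution at 32 °C gassed with 95% O2/5% CO2. Isometric force recorded at 0.5–1 g initial tension after 30 min stabilization. Compounds in water or propylene glycol given cumulatively at 0.01–30 μg/mL, with 7 min contact per dose. EC50 for a 50% force increase taken graphically from the dose-response curve, in triplicate.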

[2] = system: Felis catus; assay: Effective dose for lowering blood pressure in anesthetized cat when administered intravenously; type: functional; details: iv
Procedure, shortened: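 Cats of either sex, 3–4 kg, under ether induction and chloralose (70 mg/kg iv). Compounds in distilled water or propylene glycol were given iv via the femoral vein at 0.01–10 mg/kg. Fall in mean arterial pressure read 10 min post-dose. ED20 taken graphically from the log dose-response curve, with doses run in triplicate.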

[3] = species: Cavia porcellus; assay: Positive inotropic activity was assessed in spontaneously beating guinea pig atria; NA=Not active; type: functional, organism-based; procedure, shortened: as §1

| Compound | EC50 [1] [µg/mL] | EC50 [3] | ED20 [2] [mg/kg] |
| --- | --- | --- | --- |
| C=C[C@@]1(C)CC(=O)[C@]2(O)C3(C)C(C(O)C(OC(=O)CCCn4cnc5c4c(=O)n(C)c(=O)n5C)[C@@]2(C)O1)C(C)(C)CC[C@@H]3O (some centres undefined) | – | Not Active | 3 |
| C=C[C@@]1(C)CC(=O)[C@]2(O)C3(C)C(C(O)C(OC(=O)CCN4CCN(C)CC4)[C@@]2(C)O1)C(C)(C)CC[C@@H]3O.Cl (some centres undefined) | – | Not Active | – |
| C=C[C@@]1(C)CC(=O)[C@]2(O)C3(C)C(C(O)C(OC(=O)CCN4CCOCC4)[C@@]2(C)O1)C(C)(C)CC[C@@H]3O.Cl (some centres undefined) | – | Not Active | – |
| Nc1cc(N2CCCCC2)nc(N)[n+]1[O-] [MINOXIDIL] | – | – | 0.9 |
| C=C[C@@]1(C)CC(=O)[C@]2(O)C3(C)C(C(OC(=O)Cn4cnc5c4c(=O)n(C)c(=O)n5C)C(O)[C@@]2(C)O1)C(C)(C)CC[C@@H]3O (some centres undefined) | 3 (≈ 5.1 µM) | – | 4.5 |
| C=C[C@@]1(C)CC(=O)[C@]2(O)C3(C)C(C(OC(=O)CN4CCCC(C)C4)C(O)[C@@]2(C)O1)C(C)(C)CC[C@@H]3O.Cl (some centres undefined) | > 30 | – | 5.4 |
| C=C[C@@]1(C)CC(=O)[C@]2(O)C3(C)C(C(O)C(OC(=O)CN4CCCC(C)C4)[C@@]2(C)O1)C(C)(C)CC[C@@H]3O.Cl (some centres undefined) | > 30 | – | 10 |
| C=C[C@@]1(C)CC(=O)[C@]2(O)C3(C)C(C(O)C(OC(=O)CN4CCSCC4)[C@@]2(C)O1)C(C)(C)CC[C@@H]3O.Cl (some centres undefined) | > 30 | – | 3 |
| C=C[C@@]1(C)CC(=O)[C@]2(O)C3(C)C(C(OC(=O)CN4CCC(NC(=O)c5ccccc5)CC4)C(O)[C@@]2(C)O1)C(C)(C)CC[C@@H]3O (some centres undefined) | 1.2 (≈ 1.96 µM) | – | 4 |
| C=C[C@@]1(C)CC(=O)[C@]2(O)C3(C)C(C(O)C(OC(=O)C(C)(C)N4CCOCC4)[C@@]2(C)O1)C(C)(C)CC[C@@H]3O.Cl (some centres undefined) | 3 | – | 1.8 |
| C=C[C@@]1(C)CC(=O)[C@]2(O)C3(C)C(C(O)C(OC(=O)CCCCN4CCCCC4)[C@@]2(C)O1)C(C)(C)CC[C@@H]3O.Cl (some centres undefined) | 30 | – | 1 |
| C=C[C@@]1(C)CC(=O)[C@]2(O)C3(C)C(C(OC(=O)C(C)N4CCOCC4)C(O)[C@@]2(C)O1)C(C)(C)CC[C@@H]3O.Cl (some centres undefined) | > 30 | – | 3 |
| C=C[C@@]1(C)CC(=O)[C@]2(O)C3(C)C(C(O)C(OC(=O)CCCN4CCCCC4)[C@@]2(C)O1)C(C)(C)CC[C@@H]3O.Cl (some centres undefined) | > 30 | – | 0.3 |
| C=C[C@@]1(C)CC(=O)[C@]2(O)C3(C)C(C(OC(=O)CN4CCN(C)CC4)C(O)[C@@]2(C)O1)C(C)(C)CC[C@@H]3O.Cl (some centres undefined) | 30 | – | 1.3 |
| C=C[C@@]1(C)CC(=O)[C@]2(O)C3(C)C(C(O)C(OC(=O)Cn4cnc5c4c(=O)n(C)c(=O)n5C)[C@@]2(C)O1)C(C)(C)CC[C@@H]3O (some centres undefined) | 0.74 (≈ 1.26 µM) | – | 3 |
| C=C[C@@]1(C)CC(=O)[C@]2(O)C3(C)C(C(O)C(OC(=O)CN4CCC(C)CC4)[C@@]2(C)O1)C(C)(C)CC[C@@H]3O.Cl (some centres undefined) | > 30 | – | 10 |
| C=C[C@@]1(C)CC(=O)[C@]2(O)C3(C)C(C(O)C(OC(=O)C(C)N4CCCCC4)[C@@]2(C)O1)C(C)(C)CC[C@@H]3O (some centres undefined) | > 30 | – | 4.5 |
| C=C[C@@]1(C)CC(=O)[C@]2(O)C3(C)C(C(OC(=O)CNCc4ccccc4)C(O)[C@@]2(C)O1)C(C)(C)CC[C@@H]3O.Cl (some centres undefined) | 10 | – | 3.5 |
| C=C[C@@]1(C)CC(=O)[C@]2(O)C3(C)C(C(O)C(OC(=O)CN4CCN(C)CC4)[C@@]2(C)O1)C(C)(C)CC[C@@H]3O.Cl (some centres undefined) | > 30 | – | 0.9 |
| C=C[C@@]1(C)CC(=O)[C@]2(O)C3(C)C(C(O)C(OC(=O)CN(CC)CC)[C@@]2(C)O1)C(C)(C)CC[C@@H]3O.Cl (some centres undefined) | 10 | – | 2 |
| C=C[C@@]1(C)CC(=O)[C@]2(O)C3(C)C(C(O)C(OC(=O)CCCN4CCOCC4)[C@@]2(C)O1)C(C)(C)CC[C@@H]3O.Cl (some centres undefined) | 10 | – | 1.8 |
| C=C[C@@]1(C)CC(=O)[C@]2(O)C3(C)C(C(OC(=O)CN4CCSCC4)C(O)[C@@]2(C)O1)C(C)(C)CC[C@@H]3O.Cl (some centres undefined) | 1.5 | – | 5 |
| C=C[C@@]1(C)CC(=O)[C@]2(O)C3(C)C(C(OC(=O)CN4CCCC4)C(O)[C@@]2(C)O1)C(C)(C)CC[C@@H]3O.Cl (some centres undefined) | 3 | – | 1 |
| C=C[C@@]1(C)CC(=O)[C@]2(O)C3(C)C(C(O)C(OC(=O)CNC(C)(C)C)[C@@]2(C)O1)C(C)(C)CC[C@@H]3O.Cl (some centres undefined) | > 30 | – | 1 |
| C=C[C@@]1(C)CC(=O)[C@]2(O)C3(C)C(C(OC(=O)CCN4CCN(C)CC4)C(O)[C@@]2(C)O1)C(C)(C)CC[C@@H]3O.Cl (some centres undefined) | 0.2 | – | 1.4 |
| C=C[C@@]1(C)CC(=O)[C@]2(O)C3(C)C(C(OC(=O)CN4CCCCCC4)C(O)[C@@]2(C)O1)C(C)(C)CC[C@@H]3O.Cl (some centres undefined) | 1.9 | – | 1 |
| C=C[C@@]1(C)CC(=O)[C@]2(O)C3(C)C(C(O)C(OC(=O)Cn4nnc5ccccc54)[C@@]2(C)O1)C(C)(C)CC[C@@H]3O (some centres undefined) | > 30 | – | 3 |
| C=C[C@@]1(C)CC(=O)[C@]2(O)C3(C)C(C(O)C(OC(=O)CN4CCCCC4)[C@@]2(C)O1)C(C)(C)CC[C@@H]3O.Cl (some centres undefined) | > 30 | – | 10 |

Second part, led by results:

| EC50 [1] [µg/mL] | EC50 [3] | Compound | ED20 [2] [mg/kg] |
| --- | --- | --- | --- |
| > 30 | – | C=C[C@@]1(C)CC(=O)[C@]2(O)C3(C)C(C(OC(=O)CCCCN4CCCCC4)C(O)[C@@]2(C)O1)C(C)(C)CC[C@@H]3O.Cl (some centres undefined) | 1 |
| – | Not Active | C=C[C@@]1(C)CC(=O)[C@]2(O)C3(C)C(C(O)C(OC(=O)CN(C)C4CCCCC4)[C@@]2(C)O1)C(C)(C)CC[C@@H]3O (some centres undefined) | 10 |
| 2 (≈ 3.02 µM) | – | C=C[C@@]1(C)CC(=O)[C@]2(O)C3(C)C(C(O)C(OC(=O)Cn4c(=O)c5c(ncn5COCCOC)n(C)c4=O)[C@@]2(C)O1)C(C)(C)CC[C@@H]3O (some centres undefined) | 6 |
| 1.8 | – | C=C[C@@]1(C)CC(=O)[C@]2(O)C3(C)C(C(O)C(OC(=O)CN4CCCC4)[C@@]2(C)O1)C(C)(C)CC[C@@H]3O.Cl (some centres undefined) | 4 |
| > 30 | – | C=C[C@@]1(C)CC(=O)[C@]2(O)C3(C)C(C(O)C(OC(=O)CN4CCC(O)CC4)[C@@]2(C)O1)C(C)(C)CC[C@@H]3O.Cl (some centres undefined) | 3 |
| 3 (≈ 5.12 µM) | – | C=C[C@@]1(C)CC(=O)[C@]2(O)C3(C)C(C(OC(=O)CN4CCC(O)(c5ccccc5)CC4)C(O)[C@@]2(C)O1)C(C)(C)CC[C@@H]3O (some centres undefined) | 5 |
| > 10 | – | C=C[C@@]1(C)CC(=O)[C@]2(O)C3(C)C(C(O)C(OC(=O)CNc4ccccc4)[C@@]2(C)O1)C(C)(C)CC[C@@H]3O (some centres undefined) | 2 |
| > 30 | – | C=C[C@@]1(C)CC(=O)[C@]2(O)C3(C)C(C(O)C(OC(=O)CCN4C(=O)c5ccccc5C4=O)[C@@]2(C)O1)C(C)(C)CC[C@@H]3O (some centres undefined) | 10 |
| 0.3 (≈ 0.995 µM) | – | CC(CCc1ccc(O)cc1)NCCc1ccc(O)c(O)c1 (centres undefined) [DOBUTAMINE] | – |
| – | Not Active | C=C[C@@]1(C)CC(=O)[C@]2(O)C3(C)C(C(O)C(OC(=O)Cn4cc(C(=O)OCC)c(=O)c5ccc(C(F)(F)F)cc54)[C@@]2(C)O1)C(C)(C)CC[C@@H]3O (some centres undefined) | – |
| 1 | – | C=C[C@@]1(C)CC(=O)[C@]2(O)C3(C)C(C(O)C(OC(=O)CCN4CCCCC4)[C@@]2(C)O1)C(C)(C)CC[C@@H]3O.Cl (some centres undefined) | – |
| 0.9 (≈ 1.49 µM) | – | C=C[C@@]1(C)CC(=O)[C@]2(O)C3(C)C(C(O)C(OC(=O)C(C)n4cnc5c4c(=O)n(C)c(=O)n5C)[C@@]2(C)O1)C(C)(C)CC[C@@H]3O (some centres undefined) | 5 |
